Measurements reported in ChEMBL document CHEMBL1127405, “Synthesis and antitumor evaluation of bis[(pivaloyloxy)methyl] 2'-deoxy-5-fluorouridine 5'-monophosphate (FdUMP): a strategy to introduce nucleotides into cells” (J Med Chem, 1994).

Assays:
[1] = tested on: CHO; test: The minimun drug concentration that gives rise to colonies containing fewer than 50 cells after incubation at 37 degree C against chinese hamster ovary cells; type: functional, cell-based; settings: Cricetulus griseus
How it was run: (§1)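 About 200 cells per dish were grown as clones in drug at 0, 0.5, 1.5, 5, 10, 50 or 100 μM for 7 d at 37 °C in humidified CO2. Colonies were fixed with 10% formaldehyde and stained with 0.1% crystal violet. The value is the lowest tested concentration giving colonies of fewer than 50 cells.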

[2] = tested on: CHO; test: The minimun drug concentration that gives rise to colonies containing fewer than 50 cells after incubation at 37 degree C against chinese hamster ovary cells 20 fold resistant to fluoroudine; type: functional, cell-based; settings: Cricetulus griseus; how it was run: as §1
[3] = tested on: Mus musculus; test: The compound was tested for increase in life span for mice implanted intraperitoneally with P-388/FU Leukemia cell line at 360 mg/kg; type: functional; settings: P388, ip, route intraperitoneal
How it was run: (§2)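 Male BDF1 mice, six per group, implanted ip with 1×10^6 P-388/0 or P-388/FU cells on day 0. Dosed ip daily for 5 days from 24 h post-implant, in saline or Emulphor 620 vehicle. Mice observed until death. %ILS = (T/C − 1)×100, from median survival of treated mice (T) versus saline-treated controls (C).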

[4] = tested on: Mus musculus; test: The compound was tested for increase in life span for mice implanted intraperitoneally with P-388/0 Leukemia cell line at 160 mg/kg; type: functional; settings: P388, ip, route intraperitoneal; how it was run: as §2
[5] = tested on: Mus musculus; test: The compound was tested for increase in life span for mice implanted intraperitoneally with P-388/FU Leukemia cell line at 160 mg/kg; type: functional; settings: P388, ip, route intraperitoneal; how it was run: as §2
[6] = tested on: Mus musculus; test: The compound was tested for increase in life span for mice implanted intraperitoneally with P-388/0 Leukemia cell line at 240 mg/kg; type: functional; settings: P388, ip, route intraperitoneal; how it was run: as §2
[7] = tested on: Mus musculus; test: The compound was tested for increase in life span for mice implanted intraperitoneally with P-388/0 Leukemia cell line at 360 mg/kg; type: functional; settings: P388, ip, route intraperitoneal; how it was run: as §2
[8] = tested on: Mus musculus; test: The compound was tested for increase in life span for mice implanted intraperitoneally with P-388/FU Leukemia cell line at 240 mg/kg; type: functional; settings: P388, ip, route intraperitoneal; how it was run: as §2
[9] = tested on: Mus musculus; test: The compound was tested for mean survival time for 15 mice implanted Intraperitoneally with P-388/0 Leukemia cell line at 160 mg/kg; type: functional; settings: route intraperitoneal
How it was run: (§3)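 P-388/0 or P-388/FU cells (1×10^6) implanted ip into male BDF1 mice on day 0. Dosing was ip, daily for 5 consecutive days beginning 24 h later, in saline or Emulphor 620 vehicle. Six mice per treated group. Animals followed to death and median survival time recorded in days. The control group had 15 mice.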

[10] = tested on: Mus musculus; test: The compound was tested for mean survival time for 15 mice implanted Intraperitoneally with P-388/0 Leukemia cell line at 240 mg/kg; type: functional; settings: route intraperitoneal; how it was run: as §3
[11] = tested on: Mus musculus; test: The compound was tested for mean survival time for 15 mice implanted Intraperitoneally with P-388/0 Leukemia cell line at 360 mg/kg; type: functional; settings: route intraperitoneal; how it was run: as §3
[12] = tested on: Mus musculus; test: The compound was tested for mean survival time for 15 mice implanted Intraperitoneally with P-388/FU Leukemia cell line at 160 mg/kg; type: functional; settings: route intraperitoneal; how it was run: as §3
[13] = tested on: Mus musculus; test: The compound was tested for mean survival time for 15 mice implanted Intraperitoneally with P-388/FU Leukemia cell line at 240 mg/kg; type: functional; settings: route intraperitoneal; how it was run: as §3
[14] = tested on: Mus musculus; test: The compound was tested for mean survival time for 15 mice implanted Intraperitoneally with P-388/FU Leukemia cell line at 360 mg/kg; type: functional; settings: route intraperitoneal; how it was run: as §3
[15] = tested on: Mus musculus; test: The compound was tested for change in weight for mice implanted intraperitoneally with P-388/0 Leukemia cell line at 160 mg/kg; type: functional; settings: route intraperitoneal
How it was run: (§4)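 Male BDF1 mice inoculated ip on day 0 with 1 × 10^6 leukemia cells (six mice per group, average weight 22 g). Dosing ip once daily for 5 consecutive days starting 24 h after implantation. Fluoropyrimidine references in 0.9% saline; prodrugs formulated with Emulphor 620; vehicle controls 0.2 mL. Percent body weight change recorded per group.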

[16] = tested on: Mus musculus; test: The compound was tested for change in weight for mice implanted intraperitoneally with P-388/0 Leukemia cell line at 240 mg/kg; type: functional; settings: route intraperitoneal; how it was run: as §4
[17] = tested on: Mus musculus; test: The compound was tested for change in weight for mice implanted intraperitoneally with P-388/0 Leukemia cell line at 360 mg/kg; type: functional; settings: route intraperitoneal; how it was run: as §4
[18] = tested on: Mus musculus; test: The compound was tested for change in weight for mice implanted intraperitoneally with P-388/FU Leukemia cell line at 160 mg/kg; type: functional; settings: route intraperitoneal; how it was run: as §4
[19] = tested on: Mus musculus; test: The compound was tested for change in weight for mice implanted intraperitoneally with P-388/FU Leukemia cell line at 240 mg/kg; type: functional; settings: route intraperitoneal; how it was run: as §4
[20] = tested on: Mus musculus; test: The compound was tested for change in weight for mice implanted intraperitoneally with P-388/FU Leukemia cell line at 360 mg/kg; type: functional; settings: route intraperitoneal; how it was run: as §4
[21] = The compound was tested for half life in aqueous media in 0.05 M NaOH, at 12.6; type: ADME; settings: aqueous 0.05 M NaOH, pH 12.6
How it was run: (§5)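 A 10^-3 M aqueous stock was diluted into each buffer to a final 10^-4 M and stirred at room temperature. Aliquots were taken at intervals (typically 2–100 h) and parent drug was quantified by reverse-phase C-18 HPLC with UV detection at 268 nm. Half-lives are the average of triplicate determinations.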

[22] = The compound was tested for half life in aqueous media in 0.05 M NaOH, at pH 11.7; type: ADME; settings: aqueous 0.05 M NaOH; how it was run: as §5
[23] = The compound was tested for half life in aqueous media in 0.05 M Tris-HCl buffer, at pH 9.0; type: ADME; how it was run: as §5
[24] = The compound was tested for half life in aqueous media in 0.05 M potassium phosphate buffer, at pH 7.4; type: ADME; how it was run: as §5
[25] = The compound was tested for half life in aqueous media in 0.05 M sodium acetate buffer, at pH 4.0; type: ADME; how it was run: as §5
[26] = tested on: Mus musculus; test: The compound was tested for increase in life span for mice implanted intraperitoneally with P-388/FU Leukemia cell line at 335 mg/kg; type: functional; settings: P388, ip, route intraperitoneal; how it was run: as §2
[27] = tested on: Mus musculus; test: The compound was tested for increase in life span for mice implanted intraperitoneally with P-388/0 Leukemia cell line at 149 mg/kg; type: functional; settings: P388, ip, route intraperitoneal; how it was run: as §2
[28] = tested on: Mus musculus; test: The compound was tested for increase in life span for mice implanted intraperitoneally with P-388/FU Leukemia cell line at 223 mg/kg; type: functional; settings: P388, ip, route intraperitoneal; how it was run: as §2
[29] = tested on: Mus musculus; test: The compound was tested for increase in life span for mice implanted intraperitoneally with P-388/0 Leukemia cell line at 223 mg/kg; type: functional; settings: P388, ip, route intraperitoneal; how it was run: as §2
[30] = tested on: Mus musculus; test: The compound was tested for increase in life span for mice implanted intraperitoneally with P-388/0 Leukemia cell line at 335 mg/kg; type: functional; settings: P388, ip, route intraperitoneal; how it was run: as §2
[31] = tested on: Mus musculus; test: The compound was tested for increase in life span for mice implanted intraperitoneally with P-388/FU Leukemia cell line at 149 mg/kg; type: functional; settings: P388, ip, route intraperitoneal; how it was run: as §2
[32] = tested on: Mus musculus; test: The compound was tested for mean survival time for 15 mice implanted Intraperitoneally with P-388/0 Leukemia cell line at 149 mg/kg; type: functional; settings: route intraperitoneal; how it was run: as §3
[33] = tested on: Mus musculus; test: The compound was tested for mean survival time for 15 mice implanted Intraperitoneally with P-388/0 Leukemia cell line at 335 mg/kg; type: functional; settings: route intraperitoneal; how it was run: as §3
[34] = tested on: Mus musculus; test: The compound was tested for mean survival time for 15 mice implanted Intraperitoneally with P-388/FU Leukemia cell line at 149 mg/kg; type: functional; settings: route intraperitoneal; how it was run: as §3
[35] = tested on: Mus musculus; test: The compound was tested for mean survival time for 15 mice implanted Intraperitoneally with P-388/FU Leukemia cell line at 223 mg/kg; type: functional; settings: route intraperitoneal; how it was run: as §3
[36] = tested on: Mus musculus; test: The compound was tested for mean survival time for 15 mice implanted Intraperitoneally with P-388/FU Leukemia cell line at 335 mg/kg; type: functional; settings: route intraperitoneal; how it was run: as §3
[37] = tested on: Mus musculus; test: The compound was tested for change in weight for mice implanted intraperitoneally with P-388/0 Leukemia cell line at 149 mg/kg; type: functional; settings: route intraperitoneal; how it was run: as §4
[38] = tested on: Mus musculus; test: The compound was tested for change in weight for mice implanted intraperitoneally with P-388/0 Leukemia cell line at 223 mg/kg; type: functional; settings: route intraperitoneal; how it was run: as §4
[39] = tested on: Mus musculus; test: The compound was tested for change in weight for mice implanted intraperitoneally with P-388/0 Leukemia cell line at 335 mg/kg; type: functional; settings: route intraperitoneal; how it was run: as §4
[40] = tested on: Mus musculus; test: The compound was tested for change in weight for mice implanted intraperitoneally with P-388/FU Leukemia cell line at 149 mg/kg; type: functional; settings: route intraperitoneal; how it was run: as §4
[41] = tested on: Mus musculus; test: The compound was tested for change in weight for mice implanted intraperitoneally with P-388/FU Leukemia cell line at 223 mg/kg; type: functional; settings: route intraperitoneal; how it was run: as §4
[42] = tested on: Mus musculus; test: The compound was tested for change in weight for mice implanted intraperitoneally with P-388/FU Leukemia cell line at 335 mg/kg; type: functional; settings: route intraperitoneal; how it was run: as §4
[43] = The compound was tested for half life in aqueous media in 0.20 M HCl/KCl solution, at pH 1.0; type: ADME; how it was run: as §5
[44] = tested on: Mus musculus; test: The compound was tested for mean survival time for 15 mice implanted Intraperitoneally with P-388/0 Leukemia cell line at 223 mg/kg; type: functional; settings: route intraperitoneal; how it was run: as §3

CC(=O)O[C@H]1C[C@H](n2cc(F)c(=O)[nH]c2=O)O[C@@H]1COP(=O)(OCOC(=O)C(C)(C)C)OCOC(=O)C(C)(C)C
IC50 [1]: 5 µM
IC50 [2]: 5 µM
ILS at 360 mg/kg [3]: 45%
ILS at 160 mg/kg [4]: 36%
ILS at 160 mg/kg [5]: 36%
ILS at 240 mg/kg [6]: 45%
ILS at 360 mg/kg [7]: 82%
ILS at 240 mg/kg [8]: 45%
MST [9]: 15 days
MST [10]: 16 days
MST [11]: 20 days
MST [12]: 15 days
MST [13]: 16 days
MST [14]: 16 days
Weight change [15]: -9%
Weight change [16]: -15%
Weight change [17]: -15%
Weight change [18]: -9%
Weight change [19]: -12%
Weight change [20]: -13%

CC(C)(C)C(=O)OCOP(=O)(OCOC(=O)C(C)(C)C)OC[C@H]1O[C@@H](n2cc(F)c(=O)[nH]c2=O)C[C@@H]1O
half-life [21]: 1.8 min
half-life [22]: 22.2 min
half-life [23]: 1300 min
half-life [24]: 2410 min
half-life [25]: 7.17 days
IC50 [1]: 5 µM
IC50 [2]: 5 µM
ILS at 335 mg/kg [26]: 64%
ILS at 149 mg/kg [27]: 36%
ILS at 223 mg/kg [28]: 64%
ILS at 223 mg/kg [29]: 45%
ILS at 335 mg/kg [30]: 73%
ILS at 149 mg/kg [31]: 55%
MST [32]: 15 days
MST [33]: 19 days
MST [34]: 17 days
MST [35]: 18 days
MST [36]: 18 days
Weight change [37]: 3%
Weight change [38]: -11%
Weight change [39]: -12%
Weight change [40]: -9%
Weight change [41]: -12%
Weight change [42]: -13%
half-life [43]: 5.92 days
MST [44]: 16 days
